CHOP UPR activ: apoptotic UPR (CHOP) activation; CHO-CHOP luciferase reporter, luminescence; percent of tunicamycin response over DMSO baseline; activation, % at 10 µM; 330,000 compounds, 0.34% hits; AID 449763;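 active = at 10 µM dose, activation of 40% or more, normalized to positive control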;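 also: 100% = tunicamycin at 10 µg/mL and 0% = DMSO alone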
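Evaluation: % reporter activation, DMSO baseline versus tunicamycin full activation; System: CHO-CHOP luciferase reporter cell line; Input: 500 cells/well; Incubation: 6 h compound treatment, 37 °C; Measured by: Steady-Glo luciferase luminescence; Dosing: one dose, 10 µM in 0.5% DMSO; Buffer or medium: F12 medium, 10% FBS; Benchmarks: positive tunicamycin 10 µg/mL, negative DMSO alone.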
697 NFkB inh: inhibitors of the PMA/ionomycin-induced NF-kB reporter in 697 B cells | 697 B-cell NF-kB luciferase reporter, 16 h | AID 435022 | inhibition, % at 4 µM | 330,000 compounds, 0.33% hits; in the data active = inhibition above about 35%
CHOP inh: inhibitors of CHOP induction in ER stress response; CHO-K1 CHOP-promoter luciferase, tunicamycin-induced, 15-18 h; inhibition, % at 10 µM; 220,000 compounds, 3.8% hits; AID 2732;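 active = compounds that reduced the stress-induced luciferase reporter signal by more than about 70% of percent inhibition, limit read from the data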;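 also: 0% = tunicamycin plus vehicle and 100% = wells without tunicamycin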
UPR XBP1 act: adaptive UPR (XBP1) activation. 330,000 compounds, 0.33% hits. CHO-XBP1 luciferase reporter, IRE1-XBP1 UPR activation, luminescence; percent of tunicamycin response, DMSO as zero. activation, % at 20 µM;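 active = versus positive control, 20 µM dose yields 30% or more activation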;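 also: 100% = tunicamycin at 10 µg/mL and 0% = DMSO only wells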
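Material – CHO cell line with stable XBP1 luciferase reporter · Buffer or medium – F12 plus 10% FBS · Compound – single point, 20 µM final compound, 1% DMSO · Schedule – 16-18 h cell attachment at 37 °C, then 6 h compound exposure · Signal – Steady-Glo luminescence read · Benchmarks – high control tunicamycin 10 µg/mL final, low control DMSO vehicle only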
Jurkat NFkB inh: lowers PMA/ionomycin-induced NF-kB signal in Jurkat cells; PMA/ionomycin-induced NF-kB luciferase reporter, luminescence; inhibition, % at 4 µM; 330,000 compounds, 0.53% hits; in the data active = inhibition above about 50%
CHOP inh conf: confirmation of CHOP induction inhibitors. shares compounds with CHOP inh. CHO-CHOP promoter luciferase reporter, tunicamycin-induced, luminescence. inhibition, % at 10 µM. 2,100 compounds, 45% hits;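 active = mean of three repeat readings of reporter signal inhibition above a set limit, cut at about 70% in these data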;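 also: 0% = tunicamycin plus vehicle and 100% = wells lacking tunicamycin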
The depositor's hits bear a star; . = not tested or not shown. The full list was thinned out, with hits kept by preference.

SMILES	CHOP UPR activ	697 NFkB inh	CHOP inh	UPR XBP1 act	Jurkat NFkB inh	CHOP inh conf
O=C1NC(=S)NC(=O)C1=Cc1cccn1-c1ccc(O)cc1	.	.	107*	.	.	-267
COc1ccc(-n2c(/C=C/c3ccc(O)cc3)nc3ccccc3c2=O)cc1	1	4	.	-3	2	.
COC(=O)C1=C(c2cccc3c2S(=O)(=O)c2ccccc2-3)C[C@@H]2CC[C@H]1N2C(=O)N1CCc2cc(OC)c(OC)cc2C1	2	-3	.	0	4	.
CCOC(=O)c1c(NC(=O)c2c(N)n(CCCOC)c3nc4ccccc4nc23)sc2c1CCCC2	1	22	27	-3	18	.
CCCCCn1c(N)c(C(=O)NCCN2CCOCC2)c2nc3ccccc3nc21	-1	9	46	4	4	.
C[C@@H]1C[C@H]2OC(=O)C3(CO3)[C@H]2[C@H](O)[C@]2(C)C(=O)C3OC3[C@@H]12 (some centres not stated)	37	-134	106*	-4	-9	.
CCCCn1c(=O)c(C(=O)Nc2cnccn2)c(O)c2ccccc21	13	-14	99*	3	-22	93*
O=C1NC(=O)N(CCC2=CCCCC2)C(=O)/C1=C\c1cccs1	2	17	94*	8	2	.
Cc1ccc(NC(=O)CN2C(=O)CN=C(c3ccccc3)c3cc(Cl)ccc32)cc1	0	0	107*	-2	14	34
CC(C)n1c(O)c(C2c3cc(Cl)ccc3Oc3[nH]c(=O)n(C(C)C)c(=O)c32)c(=O)[nH]c1=O (configuration not stated)	.	.	107*	.	.	62
CCC(=NC1CC1)c1c(O)n(C2CCCCC2)c(=O)[nH]c1=O	3	-41	40	2	-48	.
Cc1nc2c(-c3ccccc3)c(C)nn2c(C)c1CCC(=O)N1CCC2(CC1)OCCO2	-3	-14	30	4	0	.
NC(=S)c1cn(C2OC(CO)C(O)C2O)c2ncnc(N)c12 (configuration not stated)	.	.	105*	.	.	.
CCOC(=O)c1c(/N=C/c2c(O)n(-c3cccc(C)c3)c(=O)[nH]c2=O)sc2c1CCCC2	4	-3	98*	2	3	88*
CCCCCCCSc1cc(OC)c(CCNC)cc1OC	-2	-17	100*	6	28	3
CN(C)c1ccc(NC(=O)CN2C(=O)CN=C(c3ccccc3)c3cc(Cl)ccc32)cc1	-4	-4	53	-4	-21	.
CCOC(=O)C1(CCc2ccccc2)CCN(CC(O)CO)CC1 (configuration not stated)	0	7	.	-4	-10	.
Nc1cc(Cl)c2nonc2c1[N+](=O)[O-]	.	.	108*	.	.	121*
CC12CCC3C(CCC4=C(O)C(=O)CCC43C)C1CCC2=O (configuration not stated)	.	.	-21	.	.	.
O=c1c2ccccc2nc(-c2cccs2)n1-c1ccccc1	-3	-7	51	-1	-1	.
CC(C)CC(=O)NC(Oc1ccc(Cl)cc1)C(Cl)(Cl)Cl (configuration not stated)	0	5	72*	-2	7	.
C=CCN1CC[C@]23c4c5ccc(O)c4O[C@@H]2/C(=N/N=C2\CC[C@@]4(O)C6Cc7ccc(O)c8c7[C@@]4(CCN6CC=C)[C@@H]2O8)CC[C@@]3(O)C1C5	.	.	8	.	.	.
COc1cc2c(cc1OC)[C@H]1C(=O)c3ccc4c(c3O[C@H]1CO2)C[C@@H](C(C)(C)O)O4	2	-17	.	-2	3	.
ON1C2CCCCC2N(O)C1c1ccccc1 (configuration not stated)	-1	19	89*	-5	13	.
Cc1ccc(CNC2=NCCS2)cc1	1	-7	6	1	-24	.
SMILES	CHOP UPR activ	697 NFkB inh	CHOP inh	UPR XBP1 act	Jurkat NFkB inh	CHOP inh conf
Cn1cccc1/C=C1/C(=O)NC(=O)N(C(C)(C)C)C1=O	1	6	-5	1	0	.
O=C1NC(=O)N(c2ccccc2)C(=O)/C1=C/c1ccc(Sc2ccccc2)o1	.	.	104*	.	.	-26
CCOC(=O)C1=C(N)Oc2cc(C)oc(=O)c2C12C(=O)N1c3c(cc(OC)cc32)C(C)=CC1(C)C (configuration not stated)	0	13	76*	0	-8	.
N#Cc1ccc(NC(=O)CN2CCN(C(=O)c3cccs3)CC2)cc1Cl	0	16	.	-2	-7	.
CC(=O)[C@H]1CCC2C3CC[C@H]4C[C@H](O)CC[C@]4(C)C3CC[C@@]21C (some centres not stated)	.	.	-1	.	.	.
O=c1c2ccccc2nc(/C=C/c2ccc(O)cc2)n1-c1cccc(O)c1	0	7	71*	0	10	.
CC12CNCC(C)(CNC1)C2O (configuration not stated)	-1	20	88*	1	-7	.
O=c1[nH]c(O)c(C=Nc2ccccc2Sc2ccccc2)c(=O)[nH]1	0	-10	100*	2	1	-34
O=C1NC(=O)N(Cc2ccco2)C(=O)/C1=C\c1cccn1CCOc1ccc(Cl)cc1	1	-5	76*	2	-1	.
O=C1CN=C(c2ccccc2)c2oc3ccc(Br)cc3c2N1	0	16	41	0	1	.
CCCOc1ccc(C(=O)NC(=S)N2C[C@H]3C[C@H](C2)c2cccc(=O)n2C3)cc1	0	2	.	-3	-9	.
CCCCCn1c(=O)c(C(=O)Nc2nc3ccccc3[nH]2)c(O)c2ccccc21	16	7	98*	16	-1	109*
COC(=O)C(O)(c1ccc(NC(=S)NC(=O)c2ccc(Cl)cc2Cl)cc1)C(F)(F)F (configuration not stated)	1	-42	71*	3	6	.
c1ccc(C2N3CCCN23)cc1 (configuration not stated)	-2	24	20	-1	-5	.
CNC(=O)OCC[N+](C)(C)C	.	.	69	.	.	.
CCN1C(=O)/C(=C/c2ccc(N(CC)CC)cc2OC)C(=O)NC1=S	3	-12	100*	2	9	-15
NC(N)=N/N=C/c1cn(-c2ccccc2)nc1-c1cccs1	9	7	106*	16	26	98*
C[C@]12CCC3C(CC[C@H]4C[C@H](O)CC[C@]34C)C1CC[C@@H]2C(=O)CO (some centres not stated)	.	.	8	.	.	.
CCC(C)C1N=C(c2ccccc2)c2cc(Cl)ccc2N(CC(=O)NCc2ccco2)C1=O (configuration not stated)	-1	7	88*	2	1	.
CCCN(CCC)[C@@H]1CCc2c(F)ccc(O)c2C1	.	.	-15	.	.	.
CN(N)N=Nc1nc2c([nH]1)c(=O)n(C)c(=O)n2C	-1	4	1	0	19	.

Assay outcomes deposited in PubChem BioAssay by several laboratories.
